# Source: PubChem (several laboratories)
# A selection: hits, their analogues and other compounds. The true share with any hit is near 2.6%.
# AHR activator = human AHR activation; P35869; AHR-responsive luciferase reporter cells, luminescence; activation, % at 5 µM; actives 2.5% (n = 320,000); in the data active means activation above about 47%;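 further: 0% = vehicle wells and 100% = reference agonist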
# Target sequence (P35869 whole entry, looked up): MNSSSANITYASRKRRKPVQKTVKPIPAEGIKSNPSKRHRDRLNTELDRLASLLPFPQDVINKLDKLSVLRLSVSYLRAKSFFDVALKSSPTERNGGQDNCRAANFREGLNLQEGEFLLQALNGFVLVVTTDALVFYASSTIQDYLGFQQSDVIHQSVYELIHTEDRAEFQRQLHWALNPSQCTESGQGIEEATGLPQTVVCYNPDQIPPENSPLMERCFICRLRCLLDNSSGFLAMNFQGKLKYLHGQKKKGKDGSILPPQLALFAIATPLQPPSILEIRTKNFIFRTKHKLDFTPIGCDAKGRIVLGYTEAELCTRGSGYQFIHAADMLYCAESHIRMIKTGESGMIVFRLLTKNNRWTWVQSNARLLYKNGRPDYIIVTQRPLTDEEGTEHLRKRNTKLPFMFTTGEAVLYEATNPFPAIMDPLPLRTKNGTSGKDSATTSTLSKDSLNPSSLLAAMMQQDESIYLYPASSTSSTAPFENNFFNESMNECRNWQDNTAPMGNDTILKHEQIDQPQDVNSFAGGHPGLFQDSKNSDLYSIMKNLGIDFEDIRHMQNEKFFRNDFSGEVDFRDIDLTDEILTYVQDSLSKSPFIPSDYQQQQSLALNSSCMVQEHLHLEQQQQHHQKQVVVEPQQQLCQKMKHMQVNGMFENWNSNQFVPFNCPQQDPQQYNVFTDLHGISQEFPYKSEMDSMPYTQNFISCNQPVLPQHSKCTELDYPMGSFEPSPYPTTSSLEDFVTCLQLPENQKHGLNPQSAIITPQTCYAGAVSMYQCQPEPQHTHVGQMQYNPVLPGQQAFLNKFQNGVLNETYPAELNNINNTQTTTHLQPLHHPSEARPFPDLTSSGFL
# procasp7 counter = activates human procaspase-7, counter-screen for procaspase-3 activators; recombinant procaspase-7, Ac-DEVD-pNA absorbance 405 nm; D23A/D198A/D206A triple mutant, cannot self-cleave; scale: DMSO 0, 5 µM enzyme 100; activation, % at 8.5 µM; actives 0.093% (n = 330,000);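 active means percent activation above the screen-wide mean plus 3 SD, cut at about 25% in these data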
#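 buffer or medium = Zinc-free HEPES/NaCl buffer, pH 7.4 | material = Procaspase-7 triple mutant (PC-7 D3A) | input = 2 µM procaspase-7 mutant as dispensed | signal = Epi-absorbance of released pNA at 405 nm, two timepoints | timing = 1 h preincubation, 2 h reaction | replicates = singlicate compound testing | evaluation = % activation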
# procasp3 activ = activators of human procaspase-3; activation, % at 8.5 µM; actives 0.11% (n = 330,000); P42574; AID 463141; recombinant procaspase-3 D3A, Ac-DEVD-pNA absorbance 405 nm;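 active means activation above the mean of all tested compounds plus 3 SD, cut at about 21% in these data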;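 further: 0% = DMSO alone and 100% = DMSO wells spiked with extra 5 µM PC-3 D3A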
#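 assay system = Procaspase-3 D3A mutant | signal = absorbance at 405 nm, 0 and 120 min | times = 1 h preincubation plus 2 h reaction at 25 °C | repeats = single replicate | read-out = % activation between DMSO and enzyme-spiked controls | medium = Zinc-free HEPES saline buffer with Triton X-100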
# PolyA inhibitor = inhibitors of polyadenylation in S. cerevisiae. actives 0.02% (n = 300,000). S. cerevisiae SKY197-pL101 polyadenylation reporter, beta-gal luminescence; efflux-impaired pdr1/pdr3 knockout yeast; score 100 = 6 SD above DMSO. activity score, % at 12 µM. AID 1875;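 active means lowest replicate activity score at least 50, where 100 means six control SD above control mean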;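 further: yeast exposed to compound for 9 h at 30 °C; higher score means more reporter readthrough which indicates perturbed polyadenylation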
# AHR act cf = confirmation of human aryl hydrocarbon receptor activators; human cells, AHR-responsive luciferase reporter, luminescence; actives 87% (n = 2,300); activation, % at 9 µM; AID 2845; shares compounds with AHR activator; in the data active means activation above about 49%;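 further: HepG2 hepatoma cells carrying a DRE-driven firefly luciferase reporter; 0% = vehicle wells and 100% = reference agonist wells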
# PXR act counter = activates human PXR in AHR activator counter-screen; shares compounds with AHR activator; cell-based PXR reporter, luciferase luminescence; activation, % at 11.6 µM; actives 88% (n = 2,300); AID 434939; in the data active means activation above about 11%;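 further: human hepatoma DPX-2 cells expressing full-length human PXR; 0% = DMSO and 100% = reference agonist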
# The depositor's hits bear a star; ? = inconclusive; / = no result shown.
SMILES,AHR activator,procasp7 counter,procasp3 activ,PolyA inhibitor,AHR act cf,PXR act counter
COc1ccccc1C(=O)CSc1nccn1C,2,-11,-3,7,/,/
COc1ccccc1-n1c(SCC(=O)NCC2CCCO2)nc2c([nH]c3ccccc32)c1=O (stereo not given),90*,3,-5,19,127*,164*
O=C(CSc1nnnn1-c1ccccc1)Nc1ccc(Cl)cn1,11,3,1,9,/,/
Nc1cccc(Nc2ncnc3ccccc23)c1,152*,-7,1,-7,65*,/
Cc1c(C(=O)N/N=C/c2ccc(-c3ccccc3[N+](=O)[O-])o2)sc(N)c1C#N,133*,-4,-8,4,163*,50*
O=C(Nc1ccncc1)Nc1ccc(F)c(Cl)c1,11,0,-1,6,/,/
COC(=O)/C=C/c1cnc[nH]1,-1,-2,12,6,/,/
COc1ccc(/C=N/NC(=O)c2nc(Cl)c(Cl)c(N)c2Cl)cc1COc1ccc(F)cc1F,84*,2,-2,12,97*,60*
CCOc1ccc(NC(=O)c2cc(Cl)nc3ccccc23)cc1,95*,2,10,10,91*,11*
O=C(NNC(=O)c1ccccc1-n1cccc1)c1ccc(F)cc1,90*,-2,-1,-9,101*,43*
O=C(CCn1nc(-c2ccccc2)ccc1=O)N1CCN(c2ccccn2)CC1,82*,1,0,12,35,9
O=C(Nc1ccc(Br)cc1)C1OCCc2ccccc21 (stereo not given),103*,6,7,-7,107*,116*
COc1cccc(NC(=O)/C=C/c2ccc([N+](=O)[O-])cc2)c1,88*,-8,6,4,91*,25*
Cc1cc(CC(C)C)n(-c2nc3ccccc3c(=O)n2OCc2ccccc2)n1,87*,1,-3,-13,99*,74*
Brc1ccc2ncnc(Nc3ccc(N4CCOCC4)cc3)c2c1,92*,-1,-9,-35,63*,/
O=S(=O)(O)c1cccnc1SCc1ccccc1,-2,5,1,-3,/,/
COc1cc(C(=O)N/N=c2/sc3ccccc3n2C)cc(OC)c1OC,171*,-14,8,10,82*,56*
COc1ccccc1C(=O)Nc1ccc(-c2nnn(CC(=O)NCc3ccco3)n2)cc1,130*,7,4,1,135*,29*
C/C(=N\NC(=O)c1ccc(Cl)cc1)c1ccccn1,5,5,2,-45,/,/
COc1ccccc1CN1CCC(n2nccc2NC(=O)CCCc2ccccc2)CC1,2,1,5,-7,/,/
COc1ccccc1-n1c(SCC(=O)Nc2ccc(NC(C)=O)cc2)nc2c([nH]c3ccccc32)c1=O,81*,-7,-6,1,100*,119*
O=C1NC(c2ccc(Cl)cc2)Nc2ccccc21 (stereo not given),80*,6,9,-5,115*,25*
COc1cccc(NC(=O)Nc2ccc3c(c2)CCC3)c1,5,6,/,-7,/,/
COc1ccc(NC(=O)c2ccc3nc[nH]c3c2)cc1,80*,-4,2,?,79*,19*
CCC(=O)Nc1nc(-c2ccccc2)nc(SC)c1C(C)=O,18,11,5,-1,/,/
SMILES,AHR activator,procasp7 counter,procasp3 activ,PolyA inhibitor,AHR act cf,PXR act counter
C=CCn1c(O)c(N=NC(=S)Nc2ccccc2F)c2ccccc21,137*,-7,5,-12,83*,79*
O=C(Nc1ccccc1)c1ccc(NCC2CCCO2)c([N+](=O)[O-])c1 (stereo not given),20,0,6,-13,/,/
Cc1ccc(OCCOc2ccc(Br)cc2/C=N\NC(N)=O)cc1,92*,4,-8,4,27,6
CC(=O)Nc1nc2c(s1)CCc1ccccc1-2,44,0,7,-24,/,/
COc1ccccc1NS(=O)(=O)c1ccc(C)c(NC(=O)C2CCCO2)c1 (stereo not given),0,2,-1,/,/,/
O=C(Nc1ccccc1C(=O)Nc1ccc(Cl)cc1)c1cccnc1,86*,4,4,5,56*,31*
COc1ccc(NC(=O)N(C)C[C@H]2Oc3ccc(NC(=O)Cc4ccccc4)cc3CC(=O)N([C@H](C)CO)C[C@H]2C)cc1,-2,10,-2,/,/,/
O=C(/C=C/Nc1ccc(F)cc1F)c1cccs1,86*,-11,-8,3,108*,86*
CC(C)c1ccc(Nc2nc(NCc3ccco3)nc(N3CCOCC3)n2)cc1,85*,8,4,-6,86*,32*
Cc1cc2c(C)nc(-c3ccccc3)nc2o1,116*,-1,-1,-13,159*,39*
COc1cc(NC(=S)Nc2ncccc2C)cc(OC)c1OC,106*,-12,3,-11,93*,67*
Cc1nc(C)c(-c2csc(Nc3ccccn3)n2)s1,83*,0,1,10,23,35*
Cc1ccc(Nc2nc(-c3ccncc3)cs2)cc1,/,/,/,-11,/,/
O=C(Nc1ccc(F)cc1)c1oc2ccccc2c1NC(=O)C1CC1,127*,-1,-13,-5,0,33*
C=CCOn1c(C)c(C(C)=O)c2c3nonc3ccc21,81*,-8,3,-5,71*,48*
O=C(O)c1ccccc1NC(=S)NC(=O)c1sc2ccccc2c1Cl,1,-16,-6,/,/,/
COCCCn1c(SCc2nc3ccccc3c(=O)[nH]2)nc2ccccc2c1=O,34,6,-1,-14,/,/
CCOc1ccc(OCCC(=O)NNC(=O)c2cc(OC)c(OC)c(OC)c2)cc1,5,9,-9,-4,/,/
O=C1Nc2ccccc2/C1=C\C(=O)c1ccccc1,8,-5,-15,-27,/,/
COc1ccc(Cl)cc1-c1nc(SCC(=O)N(C)C2CCS(=O)(=O)C2)n[nH]1 (stereo not given),8,-1,1,/,/,/
CCN(C(=O)COC(=O)c1ccc2[nH]c3c(c2c1)CCCC3)C1CCS(=O)(=O)C1 (stereo not given),2,3,-5,-8,/,/
O=C(Nc1c(-c2ccccc2)nc2ccccn12)c1ccccc1,3,-12,-2,-15,/,/
O=C(Nc1ccc2c(c1)OCO2)c1n[nH]c(=O)c2ccccc12,132*,2,-1,1,132*,43*
COc1ccc(C(=O)c2nccc3cc(OC)c(OC)cc23)cc1OC,1,-4,0,/,/,/
COC(=O)c1ccccc1NC(=O)NCCc1ccccc1OC,88*,10,-10,-17,110*,32*
CC(=O)N1c2ccc(S(=O)(=O)N(C)CC(=O)Nc3ccccc3C)cc2CC1C (stereo not given),3,-1,1,-5,/,/
CCCN(CCC)CCNC(=O)CCC(=O)Nc1ccc2nc(N3CCN(C)CC3)cc(C)c2c1,5,11,6,-11,/,/
